Screens deposited in PubChem BioAssay by Broad Institute.
FGF22 binding: shifts melting point of recombinant human FGF22; Q9HCT0; recombinant FGF22 thermal shift, SYPRO orange fluorescence; percent of sucrose octasulfate shift, DMSO zero; activity (Tm shift, normalised), % at 9.99 µM; hit rate 1.5% among 340,000;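 active = mean Tm shift, scaled 0 neutral to 100 positive control, at about 1.3% or above, every replicate too, limit read from the data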
ERAP1 inh: blocks human ERAP1 aminopeptidase activity; hit rate 0.15% among 340,000; recombinant ERAP1, Leu-AMC fluorescence, 60 min; inhibition, % at 10.7 µM; AID 652197;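 active = mean replicate inhibition of at least 30%, or all replicates individually reaching that 30% level; inactive = mean below 30% and not every replicate reaching it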
Target sequence (Q9NZ08 whole entry, looked up): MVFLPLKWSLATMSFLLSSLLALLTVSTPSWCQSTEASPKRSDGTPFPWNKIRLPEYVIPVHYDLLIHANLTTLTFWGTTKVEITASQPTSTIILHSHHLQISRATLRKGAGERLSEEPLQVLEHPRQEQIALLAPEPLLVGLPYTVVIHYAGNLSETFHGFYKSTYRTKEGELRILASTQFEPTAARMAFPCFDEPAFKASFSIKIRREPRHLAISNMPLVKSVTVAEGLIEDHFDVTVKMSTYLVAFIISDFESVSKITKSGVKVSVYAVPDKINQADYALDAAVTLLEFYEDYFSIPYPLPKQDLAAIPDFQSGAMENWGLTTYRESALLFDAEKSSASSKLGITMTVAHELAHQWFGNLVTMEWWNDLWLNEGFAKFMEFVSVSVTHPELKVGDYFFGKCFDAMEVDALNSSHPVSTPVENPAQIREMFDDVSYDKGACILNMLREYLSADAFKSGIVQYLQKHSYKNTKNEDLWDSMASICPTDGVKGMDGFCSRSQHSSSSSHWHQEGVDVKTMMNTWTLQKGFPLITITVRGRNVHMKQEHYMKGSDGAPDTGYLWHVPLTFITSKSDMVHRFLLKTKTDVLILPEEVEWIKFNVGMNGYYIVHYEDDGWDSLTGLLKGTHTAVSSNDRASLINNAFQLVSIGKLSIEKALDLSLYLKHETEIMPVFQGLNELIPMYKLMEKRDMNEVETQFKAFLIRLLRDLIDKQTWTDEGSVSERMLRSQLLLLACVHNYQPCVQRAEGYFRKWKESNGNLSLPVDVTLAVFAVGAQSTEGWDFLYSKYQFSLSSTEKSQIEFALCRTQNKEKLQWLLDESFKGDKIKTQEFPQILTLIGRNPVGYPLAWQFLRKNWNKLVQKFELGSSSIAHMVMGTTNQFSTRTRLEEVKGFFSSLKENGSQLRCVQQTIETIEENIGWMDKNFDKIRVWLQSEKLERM
Cneo AK release: causes C. neoformans cell lysis | adenylate kinase release luminescence, 4 h; normalised: neutral wells 0, clomiphene wells 100 | AID 651654 | lysis activity, % at 15 µM | hit rate 0.2% among 360,000;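 active = mean lysis activity across replicates of at least 80%, whatever share of replicates individually reach that level; inactive = mean lysis activity below 80%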
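Material: C. neoformans cells | Amount: Yeast cell density of 5 × 10^6 cells/mL | Medium: Fresh YPD growth medium | Dosing: Single dose | Times: Static 4 h at 37 °C with compound, 1 h detection | Detection: AK luminescence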
PGC1a acetyl inh: lowers PGC1a acetylation signal in U2OS cells; AlphaScreen anti-acetyl-lysine; with virally co-expressed GCN5 acetyltransferase; inhibition, % at 15.6 µM; hit rate 0.17% among 350,000; AID 651687;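 active = every replicate shows inhibition of at least 40%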
Env fusion inh: blocks HIV Env-driven cell-cell fusion; HeLa-JRFL Env/CEM21 cell fusion, luciferase; inhibition, % at 12.3 µM; hit rate 1.1% among 360,000; AID 651610;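 active = mean replicate inhibition score of at least 50 and every replicate individually at or above 50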
rRNA inh HTS: inhibitors of bacterial rRNA selective over humanized ribosomes. E. coli WT GFP vs humanized-ribosome RFP mutants, fluorescence, 24 h; stronger effect = lower value; DMSO median 0, no signal -100. GFP signal change (wild-type ribosome), % (test concentration not listed). hit rate 1.6% among 350,000. AID 720706;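 active = significant combined selectivity score with lowered wild-type GFP, culture density cut under 30%, mutant RFP and density less affected; inactive = any of these conditions unmet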
Large screens that a line does not name were inactive. Rows were chosen to be rich in hits. Some 3.5% of all compounds tested hit in one or more screens of this group.

CO[C@@H]1CN(C)C(=O)c2cc(NS(=O)(=O)c3ccccc3)ccc2OC[C@H](C)N(Cc2cccnc2)C[C@H]1C	none (no result: Env fusion inh)
O=C(Nc1ccc(F)cc1)N[C@@H]1CC[C@H](CCn2cc(-c3ccccc3F)nn2)O[C@@H]1CO	none
COCCCNC(=S)NC1CC2CCC(C1)N2Cc1ccccc1 (stereo unspecified)	FGF22 binding 43 (no result: Cneo AK release)
CC(C)N(C[C@H]1[C@H](c2ccccc2)[C@H](CO)N1S(C)(=O)=O)C(=O)CN(C)C	none (no result: Env fusion inh)
COC(=O)CNC(=O)COC(=O)/C=C/c1ccc2ccccc2n1	FGF22 binding 43 (no result: Cneo AK release)
O=C1OC(Cc2ccccc2)(c2ccccc2)c2ccccc21 (stereo unspecified)	FGF22 binding 44 (no result: Cneo AK release, PGC1a acetyl inh)
Cc1cc(C(F)(F)F)c2c(N)c(C(=O)NCc3ccc(Cl)cc3)sc2n1	FGF22 binding 43 (no result: Cneo AK release, PGC1a acetyl inh)
O=C(Nc1ccc(OCc2ccccc2)cc1)Nc1ccccc1C(=O)NCCCN1CCOCC1	rRNA inh HTS -22 (no result: Cneo AK release)
Cc1oc2c(c(C)cc3oc(=O)c(CC(=O)N[C@@H](CC(C)C)C(=O)O)c(C)c32)c1C	none
CCCN1C[C@@H](C)[C@H](OC)CN(C)C(=O)c2cc(NC(=O)c3cnccn3)ccc2OC[C@@H]1C	none
S=c1[nH]nc(SCc2ccccc2)c2[nH]cnc12	rRNA inh HTS -17.3 (no result: Env fusion inh)
CN(c1ccccc1)S(=O)(=O)c1cccc(NC(=O)CCNC(=O)c2ccc(Cl)cc2)c1	none (no result: PGC1a acetyl inh)
C[C@@H]1CN([C@H](C)CO)C(=O)c2cccc(NC(=O)C3CCCCC3)c2O[C@H]1CN(C)Cc1ccc(C(F)(F)F)cc1	none (no result: Env fusion inh)
O=C(C[C@H]1CC[C@H](NC(=O)c2ccc(F)cc2)[C@H](CO)O1)NCc1ccncn1	none (no result: Env fusion inh)
C[C@@H]1CN([C@H](C)CO)C(=O)c2cc(-c3ccc(F)cc3)cnc2O[C@@H]1CN(C)C(=O)c1cccnc1	none
COc1ccccc1N=Nc1ccc(O)c2ncccc12	none
COc1cccc(N2CCN(S(=O)(=O)c3ccc(-c4coc(C)n4)cc3)CC2)c1	none
CN1CCc2ccccc2Cc2[nH]c3ccccc3c2CC1	Env fusion inh 71
COc1ccc(CCNC(=O)Nc2nc(C(N)COCc3ccccc3)cs2)cc1OC (stereo unspecified)	rRNA inh HTS -14
Cc1[nH]c2ccccc2c1/C=N/Nc1ccccc1[N+](=O)[O-]	FGF22 binding 1.9, rRNA inh HTS -20 (no result: Cneo AK release)
O=[N+]([O-])c1cc(-c2nnc(-c3ccccc3)o2)ccc1Oc1ccc(Cl)cc1	none (no result: PGC1a acetyl inh, Env fusion inh)
Cc1cccc(NC(=O)CN2C(=O)N/C(=C/c3cc(C)n(-c4ccncc4)c3C)C2=O)c1	none (no result: rRNA inh HTS)
CCOc1ccc(NC(=O)CC2C(=O)N(c3ccccc3)C(=S)N2Cc2ccccn2)cc1 (stereo unspecified)	none (no result: FGF22 binding, ERAP1 inh, rRNA inh HTS)
COc1ccc2nc(NC(=O)C3CCN(S(=O)(=O)c4cccs4)CC3)sc2c1	none (no result: FGF22 binding, ERAP1 inh, Env fusion inh, rRNA inh HTS)
COc1ccc(OC)c(NC(=O)C(C)OC(=O)c2cc3ccccc3[nH]2)c1 (stereo unspecified)	Env fusion inh 58
Cc1[nH]c2ccccc2c1/C=N/NC(=O)c1cccc(S(=O)(=O)Nc2cccc(C(F)(F)F)c2)c1	FGF22 binding 43 (no result: Cneo AK release, PGC1a acetyl inh)
O=C(Nc1ccc(C(F)(F)F)cc1)Nc1ccc2c(c1)[C@@H]1C[C@@H](CC(=O)N3CCc4ccccc4C3)O[C@H](CO)[C@@H]1O2	none
O=C(Cc1c(Cl)cccc1Cl)Nc1cccc(S(=O)(=O)N2CCOCC2)c1	rRNA inh HTS -23 (no result: Cneo AK release, PGC1a acetyl inh)
Cc1nc(-c2ccccc2)sc1-c1ccn[nH]1	none (no result: PGC1a acetyl inh)
COc1ccc(-c2nnn(CC(=O)N(CCO)C(C(=O)NC3CCCC3)c3ccncc3)n2)cc1 (stereo unspecified)	FGF22 binding 43 (no result: Cneo AK release)
O=S(=O)(Nc1cccc(S(=O)(=O)N2CCOCC2)c1)c1ccc(Cl)s1	FGF22 binding 43 (no result: PGC1a acetyl inh)
C[C@@H]1CN([C@H](C)CO)C(=O)c2cc(NS(C)(=O)=O)ccc2O[C@H]1CN(C)C(=O)NC1CCCCC1	none (no result: Env fusion inh)
COc1ccc(S(=O)(=O)Nc2cccc3c2O[C@@H](CN(C)Cc2ccc(C(F)(F)F)cc2)[C@@H](C)CN([C@H](C)CO)C3=O)cc1	none
Cc1nc2nc(Cc3ccccc3)[nH]n2c(=O)c1Cc1ccccc1	none (no result: FGF22 binding, ERAP1 inh, Env fusion inh, rRNA inh HTS)
